Each structure is given as a SMILES string. Converted amounts (≈) assume the structure as drawn.

Test [1] has as its system Acinetobacter baumannii. The test is described as follows: Activity of Acinetobacter baumannii phenotype 1 beta-lactamase assessed per mg of protein at 100 uM. Put shortly: (§1)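 Crude extracts made by sonication from A. baumannii clinical isolates and from E. coli TOP10 recombinants expressing OXA-97 or OXA-58. Specific activity measured against imipenem, meropenem, cephalothin, ceftazidime, oxacillin and benzylpenicillin, each at 100 μM final. Values are means of three independent experiments; standard deviations within 10% of means.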

Test [2] has as its system Acinetobacter baumannii. Briefly: Activity of Acinetobacter baumannii phenotype 2 beta-lactamase assessed per mg of protein at 100 uM. Put shortly: as §1
Test [3] concerns Acinetobacter baumannii. Briefly: Activity of Acinetobacter baumannii MAD beta-lactamase assessed per mg of protein at 100 uM. Put shortly: as §1
Test [4] has as its system Escherichia coli. The test is described as follows: Activity of Escherichia coli TOP10 beta-lactamase OXA-58 assessed per mg of protein at 100 uM. Put shortly:
as §1

For test [5], the system named is Escherichia coli. The test is described as follows: Activity of Escherichia coli TOP10 beta-lactamase OXA-97 assessed as specific activity per mg of protein at 100 uM. Put shortly: as §1
For test [6], the system named is Acinetobacter baumannii. Briefly: Antibacterial activity against Acinetobacter baumannii phenotype 1 […]. Type of test: functional. Put shortly: (§2)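 Disk diffusion on Mueller-Hinton agar plates with β-lactam and non-β-lactam antibiotic disks, interpreted per CLSI guidelines.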
Test [7] deals with Acinetobacter baumannii. Briefly: Antibacterial activity against Acinetobacter baumannii phenotype 1 […] in presence of 4 ug/ml clavulanic acid. In kind it is functional.
The subject of test [8] is Acinetobacter baumannii. The test is described as follows: Antibacterial activity against Acinetobacter baumannii phenotype 2 […]. In kind it is functional. Put shortly:
as §2

Test [9] concerns Acinetobacter baumannii. Briefly: Antibacterial activity against Acinetobacter baumannii phenotype 2 […] in presence of 4 ug/ml clavulanic acid. Type of test: functional.
Test [10] has as its system Acinetobacter baumannii. The test is described as follows: Antibacterial activity against Acinetobacter baumannii MAD […]. Type of test: functional.
Test [11] has as its system Acinetobacter baumannii. Briefly: Antibacterial activity against Acinetobacter baumannii MAD […] in presence of 4 ug/ml clavulanic acid. In kind it is functional.
Test [12] deals with Escherichia coli. Briefly: Antibacterial activity against Escherichia coli TOP10 harboring pOXA-58. Type of test: functional.
Test [13] concerns Escherichia coli. The test is described as follows: Antibacterial activity against Escherichia coli TOP10 harboring pOXA-58 in presence of 4 ug/ml clavulanic acid. Type of test: functional.
The subject of test [14] is Escherichia coli. Briefly: Antibacterial activity against Escherichia coli TOP10 harboring pOXA-97. Type of test: functional.
The subject of test [15] is Escherichia coli. Briefly: Antibacterial activity against Escherichia coli TOP10 harboring pOXA-97 in presence of 4 ug/ml clavulanic acid. In kind it is functional.
Test [16] concerns Acinetobacter baumannii. Briefly: Antibacterial activity against Acinetobacter baumannii CIP7010 by disk diffusion method. In kind it is functional. Put shortly:
as §2

For test [17], the system named is Acinetobacter baumannii. The test is described as follows: Antibacterial activity against Acinetobacter baumannii CIP7010 by disk diffusion method in presence of 4 ug/ml clavulanic acid. Type of test: functional.
Test [18] can be described thus: Antibacterial activity against Escherichia coli DH10B. Type of test: functional, Escherichia coli str. K-12 substr. DH10B.
The subject of test [19] is Escherichia coli. Briefly: Antibacterial activity against Escherichia coli DH10B in presence of 4 ug/ml clavulanic acid. In kind it is functional. Conditions: K-12 DH10B.
Test [20] is described as follows: Antibacterial activity against Escherichia coli DH10B harboring pOXA-97. In kind it is functional, Escherichia coli str. K-12 substr. DH10B.
A short description of test [21]: Antibacterial activity against Escherichia coli DH10B harboring pOXA-97 in presence of 4 ug/ml clavulanic acid. Type of test: functional, Escherichia coli str. K-12 substr. DH10B.
The test system of test [22] is Acinetobacter baumannii. Briefly: Antibacterial activity against Acinetobacter baumannii CIP7010 harboring pOXA-97 by disk diffusion method. In kind it is functional. Put shortly:
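Disk diffusion on Mueller-Hinton agar with β-lactam and non-β-lactam disks, per CLSI guidelines. The strain is an electroporation transformant of recipient CIP7010, with clinical isolates A1 and A2 as plasmid donors, selected on Trypticase soy agar containing 50 μg/ml ticarcillin.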
On the technique in general: In agar diffusion tests the substance spreads into inoculated agar from a disc or well.

Turning to `CC(=O)OCC1=C(C(=O)O)N2C(=O)[C@@H](NC(=O)Cc3cccs3)[C@H]2SC1`, the Activity in the test on Acinetobacter baumannii [1] was 20 mU/mg; with Acinetobacter baumannii [2] it was 10 mU/mg; with Acinetobacter baumannii [3], 15 mU/mg; in the test with Escherichia coli [4] it was 15 mU/mg; in the test on Escherichia coli [5] it was 20 mU/mg.

For the compound `CC1(C)S[C@@H]2[C@H](NC(=O)[C@H](N)c3ccccc3)C(=O)N2[C@H]1C(=O)O` [AMPICILLIN], the MIC in the test on Acinetobacter baumannii [6], in the test with Acinetobacter baumannii [7], in the test on Acinetobacter baumannii [8], with Acinetobacter baumannii [9], against Acinetobacter baumannii [10] and with Acinetobacter baumannii [11] was above 512 µg/mL throughout. The minimum inhibitory concentration (MIC) (commonly the least concentration at which growth counts as inhibited) is above 512 µg/mL in the test with Escherichia coli [12]; 128 µg/mL in the test on Escherichia coli [13]; above 512 µg/mL against Escherichia coli [14]; 128 µg/mL in the test on Escherichia coli [15]; above 512 µg/mL in the test with Acinetobacter baumannii [16]; 512 µg/mL with Acinetobacter baumannii [17]. For the same compound, the MIC in [18] is 4 µg/mL (≈ 11.4 µM); in the test on Escherichia coli [19], 4 µg/mL; in test [20] it was above 512 µg/mL; in test [21] it was 128 µg/mL.

`CO/N=C(\C(=O)N[C@@H]1C(=O)N2C(C(=O)[O-])=C(C[N+]3(C)CCCC3)CS[C@H]12)c1csc(N)n1` [CEFEPIME]: the MIC worked out at 64 µg/mL (≈ 133 µM) in the test on Acinetobacter baumannii [6]; 256 µg/mL (≈ 533 µM) in the test with Acinetobacter baumannii [8]; 256 µg/mL (≈ 533 µM) against Acinetobacter baumannii [10]; 0.06 µg/mL (≈ 0.125 µM) against Escherichia coli [12]; 0.06 µg/mL (≈ 0.125 µM) in the test with Escherichia coli [14]; 1 µg/mL (≈ 2.08 µM) against Acinetobacter baumannii [16]. The figures for the MIC (in the test with Acinetobacter baumannii [22]; in test [18]; in test [20]) were 1 µg/mL (≈ 2.08 µM), 0.06 µg/mL (≈ 0.125 µM) and 0.12 µg/mL (≈ 0.25 µM), respectively.

In the case of `CC(C)(O/N=C(\C(=O)N[C@@H]1C(=O)N2C(C(=O)[O-])=C(C[n+]3ccccc3)CS[C@H]12)c1csc(N)n1)C(=O)O` [CEFTAZIDIME], the minimum inhibitory concentration (MIC) against Acinetobacter baumannii [6] is above 512 µg/mL; with Acinetobacter baumannii [8] it was above 512 µg/mL; against Acinetobacter baumannii [10], 128 µg/mL (≈ 234 µM); against Escherichia coli [12], 0.06 µg/mL (≈ 0.11 µM); in the test on Escherichia coli [14], 0.06 µg/mL (≈ 0.11 µM); with Acinetobacter baumannii [16] it was 2 µg/mL (≈ 3.66 µM). For the same compound, the results for the MIC (against Acinetobacter baumannii [22]; in test [18]; in [20]) were 2 µg/mL (≈ 3.66 µM), 0.06 µg/mL (≈ 0.11 µM) and 0.12 µg/mL (≈ 0.22 µM), respectively. Further, the Activity in the test with Acinetobacter baumannii [1] worked out at 1 mU/mg; in the test with Acinetobacter baumannii [3], 2 mU/mg; with Escherichia coli [4], 1.5 mU/mg; in the test on Escherichia coli [5], 0.5 mU/mg.

For `CC1(C)S[C@@H]2[C@H](NC(=O)[C@H](C(=O)O)c3ccsc3)C(=O)N2[C@H]1C(=O)O` [TICARCILLIN], the MIC in the test with Acinetobacter baumannii [6] was above 512 µg/mL; in the test on Acinetobacter baumannii [8], 64 µg/mL (≈ 166 µM); in the test on Acinetobacter baumannii [10], above 512 µg/mL; against Escherichia coli [12], above 512 µg/mL; in the test on Escherichia coli [14], above 512 µg/mL; in the test with Acinetobacter baumannii [16], 4 µg/mL (≈ 10.4 µM). In addition, the values for the MIC (in the test on Acinetobacter baumannii [22]; in test [18]; in [20]) were above 512 µg/mL, 4 µg/mL (≈ 10.4 µM) and above 512 µg/mL, respectively.

As for `C[C@@H](O)[C@H]1C(=O)N2C(C(=O)O)=C(S[C@@H]3CN[C@H](C(=O)N(C)C)C3)[C@H](C)[C@H]12` [MEROPENEM], the minimal inhibitory concentration (MIC) is 16 µg/mL (≈ 41.7 µM) against Acinetobacter baumannii [6]; 16 µg/mL (≈ 41.7 µM) in the test with Acinetobacter baumannii [8]; above 64 µg/mL with Acinetobacter baumannii [10]; 0.12 µg/mL (≈ 0.313 µM) in the test with Escherichia coli [12]; 0.12 µg/mL (≈ 0.313 µM) in the test on Escherichia coli [14]; 0.25 µg/mL (≈ 0.652 µM) in the test on Acinetobacter baumannii [16]. Also, the minimal inhibitory concentration (MIC) was determined as 2 µg/mL (≈ 5.22 µM) in the test with Acinetobacter baumannii [22], 0.06 µg/mL (≈ 0.156 µM) in [18] and 0.5 µg/mL (≈ 1.3 µM) in test [20]. Besides, the Activity is 1.7 mU/mg with Acinetobacter baumannii [1], 1.5 mU/mg in the test with Acinetobacter baumannii [3], 1 mU/mg with Escherichia coli [4] and 1 mU/mg in the test with Escherichia coli [5].

On to `Cc1onc(-c2ccccc2)c1C(=O)N[C@@H]1C(=O)N2[C@@H]1SC(C)(C)[C@@H]2C(=O)O`, for which the Activity in the test with Acinetobacter baumannii [1] is 230 mU/mg; in the test on Acinetobacter baumannii [3], 230 mU/mg; in the test with Escherichia coli [4], 210 mU/mg; with Escherichia coli [5] it was 220 mU/mg.

For `C[C@H]1[C@H](NC(=O)/C(=N\OC(C)(C)C(=O)O)c2csc(N)n2)C(=O)N1S(=O)(=O)O` [AZTREONAM], the MIC against Acinetobacter baumannii [6] was 128 µg/mL (≈ 294 µM); against Acinetobacter baumannii [8], 128 µg/mL (≈ 294 µM); against Acinetobacter baumannii [10], 32 µg/mL (≈ 73.5 µM); against Escherichia coli [12] it was 0.06 µg/mL (≈ 0.138 µM); against Escherichia coli [14], 0.12 µg/mL (≈ 0.276 µM); against Acinetobacter baumannii [16], 64 µg/mL (≈ 147 µM). Besides, the minimal inhibitory concentration (MIC) worked out at 64 µg/mL (≈ 147 µM) with Acinetobacter baumannii [22], 0.12 µg/mL (≈ 0.276 µM) in test [18] and 0.06 µg/mL (≈ 0.138 µM) in test [20].

Turning to `C[C@@H](O)[C@H]1C(=O)N2C(C(=O)O)=C(SCCNC=N)C[C@H]12` [IMIPENEM ANHYDROUS], the minimal inhibitory concentration (MIC) against Acinetobacter baumannii [6] is 32 µg/mL (≈ 107 µM); against Acinetobacter baumannii [8], 16 µg/mL (≈ 53.4 µM); against Acinetobacter baumannii [10] it was 32 µg/mL (≈ 107 µM); in the test with Escherichia coli [12], 2 µg/mL (≈ 6.68 µM); against Escherichia coli [14], 2 µg/mL (≈ 6.68 µM); in the test with Acinetobacter baumannii [16], 0.25 µg/mL (≈ 0.835 µM). Also, the figures for the minimum inhibitory concentration (MIC) (in the test on Acinetobacter baumannii [22]; in test [18]; in test [20]) were 2 µg/mL (≈ 6.68 µM), 0.06 µg/mL (≈ 0.2 µM) and 1 µg/mL (≈ 3.34 µM), respectively. The Activity in the test with Acinetobacter baumannii [1] was determined as 5.2 mU/mg; in the test on Acinetobacter baumannii [3] it was 4.5 mU/mg; with Escherichia coli [4], 3 mU/mg; in the test with Escherichia coli [5] it was 4 mU/mg.

On to `CC1(C)S[C@@H]2[C@H](NC(=O)Cc3ccccc3)C(=O)N2[C@H]1C(=O)O`, for which the Activity turned out to be 220 mU/mg in the test with Acinetobacter baumannii [1]; 210 mU/mg in the test on Acinetobacter baumannii [2]; 170 mU/mg in the test on Acinetobacter baumannii [3]; 150 mU/mg in the test on Escherichia coli [4]; 220 mU/mg with Escherichia coli [5].

The record behind these values is ChEMBL document CHEMBL1255327, “Carbapenem-resistant Acinetobacter baumannii isolates from Tunisia producing the OXA-58-like carbapenem-hydrolyzing oxacillinase OXA-97” (2008).
